From ChEMBL document CHEMBL4033721, “Design, synthesis and evaluation of indole-2-carboxamides with pan anti-mycobacterial activity” (Bioorg Med Chem, 2017) come the findings set out here.

By MIC is commonly meant the smallest concentration in the dilution series that meets the test's criterion for growth inhibition. A low value points to greater potency.

Data set [1] deals with Mycobacterium tuberculosis. The experiment in a line: Antimycobacterial activity against Mycobacterium tuberculosis H37Rv MC2-6206 after 8 days by resazurin microtiter based colorimetric assay. The conditions noted are these: H37Rv MC2-6206, 192 h. It is filed as functional. The method in brief:
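MIC was measured by resazurin microtiter colorimetric assay with visual growth scoring. Medium was 7H9-ADC–0.05% tyloxapol with 0.2% casaminoacids, 48 µg/ml pantothenate and 50 µg/ml L-leucine.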
(In general: The colour change of resazurin is a common sign of viable cells or microbes.)

The test system of data set [2] is Mycobacteroides abscessus. The experiment in a line: Antimycobacterial activity against Mycobacterium abscessus isolate DCI 21 after 8 days by resazurin microtiter based colorimetric assay. The conditions noted are these: isolate DCI 21, 192 h. It is filed as functional. The method in brief: (§1)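 Resazurin microtiter plate MIC, read by visual scan for growth, in Mueller Hinton II broth. Strains include clinical isolates of M. abscessus complex, M. chelonae, M. avium, M. intracellulare, M. xenopi, P. aeruginosa PAO-1 and S. aureus ATCC 25923.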

The next data set deals with Staphylococcus aureus. Nature of the data set: Antibacterial activity against Staphylococcus aureus ATCC 25923 after 8 days by resazurin microtiter based colorimetric assay. It is filed as functional. The conditions noted are these: ATCC 25923, 192 h. In short, it runs like this: as §1
Data set [3] is described as follows: Selectivity index, ratio of TD50 for human THP1 cells to MIC for Mycobacterium bolletii ATCC 14472. It is filed as toxicity. The conditions noted are these: THP-1 cells, read-out: Selectivity Index. The method in brief: (§2)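 Ratio of THP-1 cytotoxicity to resazurin-assay MIC. Cytotoxicity: THP-1 cells were differentiated with 80 nM PMA overnight, plated for 24 h, then given 10-point DMSO dilutions (top 50 μM, 0.5% final DMSO) for 3 days at 37°C, 5% CO₂. ATP luminescence was read, with a staurosporine control. IC₅₀ = concentration giving 50% viability, from a Levenberg–Marquardt curve fit.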

The next data set deals with Pseudomonas aeruginosa. The experiment in a line: Antibacterial activity against Pseudomonas aeruginosa PAO1 after 8 days by resazurin microtiter based colorimetric assay. Format: functional. The conditions noted are these: PAO1, 192 h. In short, it runs like this: as §1
The nature of data set [4]: Antimycobacterial activity against Mycobacterium massiliense isolate CRM0019 after 8 days by resazurin microtiter based colorimetric assay. It is filed as functional, Mycobacterium abscessus subsp. massiliense. The conditions noted are these: Mycobacteroides abscessus, isolate CRM0019, 192 h. The method in brief:
as §1

The nature of data set [5]: Antimycobacterial activity against Mycobacterium massiliense isolate CIP108297 after 8 days by resazurin microtiter based colorimetric assay. It is filed as functional, Mycobacterium abscessus subsp. massiliense. The conditions noted are these: Mycobacteroides abscessus, isolate CIP108297, 192 h. The method in brief: as §1
Data set [6] has as its system Mycobacterium avium-intracellulare. Nature of the data set: Antimycobacterial activity against Mycobacterium avium-intracellulare isolate 1956 after 8 days by resazurin microtiter based colorimetric assay. The conditions noted are these: isolate 1956, 192 h. Format: functional. The method in brief: as §1
Data set [7] is described as follows: Selectivity index, ratio of TD50 for human THP1 cells to MIC for Mycobacterium abscessus isolate DCI 21. It is filed as toxicity. The conditions noted are these: THP-1 cells, read-out: Selectivity Index. The method in brief:
as §2

In data set [8] the test system is Mycobacterium abscessus subsp. massiliense. The experiment in a line: Inhibition of MmpL3 in Mycobacterium massiliense isolate 1513 assessed as reduction in arabinogalactan after 16 hrs using [1,2-14C]acetate labeled compounds by TLC analysis. The method in brief:
(§3)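 Lipids were run on TLC in CHCl3:CH3OH:H2O 20:4:0.5. Cell wall-bound MAMEs were run in n-hexane:ethyl acetate 95:5, developed three times. Phosphorimaging read-out gave TMM/TDM ratios and MAME radioactivity relative to untreated control.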

Another data set relates to Mycobacterium xenopi. The experiment in a line: Antimycobacterial activity against wild type Mycobacterium xenopi isolate 4042 after 8 days by resazurin microtiter based colorimetric assay. It is filed as functional. The conditions noted are these: isolate 4042, 192 h. The method in brief: as §1
Data set [9] in a line: Selectivity index, ratio of TD50 for human THP1 cells to MIC for Mycobacterium massiliense isolate CRM0019. It is filed as toxicity. The conditions noted are these: THP-1 cells, read-out: Selectivity Index. The method in brief: as §2
Data set [10] concerns Mycobacterium abscessus subsp. massiliense. Nature of the data set: Inhibition of MmpL3 in Mycobacterium massiliense isolate 1513 assessed as reduction in trehalose dimycolate after 16 hrs using [1,2-14C]acetate labeled compounds by TLC analysis. The method in brief:
as §3

The subject of data set [11] is Mycobacteroides abscessus. Nature of the data set: Antimycobacterial activity against Mycobacterium abscessus ATCC 19977 after 8 days by resazurin microtiter based colorimetric assay. The conditions noted are these: ATCC 19977, 192 h. Format: functional. In short, it runs like this:
as §1

The nature of data set [12]: Cytotoxicity against human THP1 cells assessed as reduction in cell viability after 3 days by CellTiter-Glo based luminescence assay. The conditions noted are these: THP-1 cells, read-out: TD50. The method in brief: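 THP-1 cells in complete RPMI, made macrophage-like with 80 nM PMA overnight at 37°C, 5% CO2, then seeded and cultured 24 h. Cells got 10-point DMSO serial dilutions (top 50 µM, final DMSO 0.5%) for 3 days, with staurosporine as control. Viability read by CellTiter-Glo luminescence. IC50 (50% viability) came from a Levenberg–Marquardt curve fit.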
(In general: In ATP-based viability assays light output follows the ATP content of the culture.)

A short description of data set [13]: Selectivity index, ratio of TD50 for human THP1 cells to MIC for Mycobacterium tuberculosis H37Rv MC2-6206. Format: toxicity. The conditions noted are these: THP-1 cells, read-out: Selectivity Index. The method in brief: as §2
For data set [14], the system named is Mycolicibacterium smegmatis. Nature of the data set: Antimycobacterial activity against Mycobacterium smegmatis isolate MC2 155 after 8 days by resazurin microtiter based colorimetric assay. The conditions noted are these: str. MC2 155, 192 h. Format: functional.
The nature of data set [15]: Selectivity index, ratio of TD50 for human THP1 cells to MIC for Mycobacterium chelonae ATCC 35752. Format: toxicity. The conditions noted are these: THP-1 cells, read-out: Selectivity Index. The method in brief: as §2
The next data set relates to Mycobacteroides chelonae. Nature of the data set: Antimycobacterial activity against Mycobacterium chelonae ATCC 35752 after 8 days by resazurin microtiter based colorimetric assay. It is filed as functional. The conditions noted are these: ATCC 35752, 192 h. In short, it runs like this: as §1
Data set [16] relates to Mycobacterium abscessus subsp. massiliense. Nature of the data set: Inhibition of MmpL3 in Mycobacterium massiliense isolate 1513 assessed as reduction in trehalose monomycolate by measuring decrease in mycolic acid transfer to cell envelope after 16 hrs using [1,2-14C]acetate labeled compounds by TLC analysis. The method in brief: as §3
The nature of data set [17]: Antimycobacterial activity against Mycobacterium bolletii ATCC 14472 after 8 days by resazurin microtiter based colorimetric assay. It is filed as functional. The conditions noted are these: Mycobacteroides abscessus, ATCC 14472, 192 h. In short, it runs like this: as §1
Data set [18] deals with Mycobacteroides abscessus. Nature of the data set: Bactericidal activity against Mycobacterium abscessus after 8 days by resazurin microtiter based colorimetric assay. It is filed as functional. In short, it runs like this:
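MBC90 found by subculturing from the MIC wells onto 7H11 agar. Value is the lowest concentration cutting CFU by 90% versus the inoculum.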

The next data set has as its system Mycobacterium avium. The experiment in a line: Antimycobacterial activity against Mycobacterium avium isolate 104 after 8 days by resazurin microtiter based colorimetric assay. The conditions noted are these: isolate 104, 192 h. It is filed as functional. In short, it runs like this:
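M. avium 104 MICs were read by resazurin microtiter colorimetric assay in 96-well plates, with growth scored visually, in Mueller Hinton II medium.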

Values after ≈ are worked out from the molar mass of the structure shown.

In the case of `Cc1cc(C)c2cc(C(=O)NC3CCCCCCC3)[nH]c2c1`, the MIC in data set [1] is 0.0195 µg/mL (≈ 0.0653 µM); in data set [2], 0.0078 µg/mL (≈ 0.0261 µM); in the data set on Staphylococcus aureus, > 160 µg/mL; with Pseudomonas aeruginosa, > 160 µg/mL; in data set [4], 0.0078 µg/mL (≈ 0.0261 µM); in [5], 0.031 µg/mL (≈ 0.104 µM). Further, the MIC is 1 µg/mL (≈ 3.35 µM) in [6]; 0.25 µg/mL (≈ 0.838 µM) against Mycobacterium xenopi; 0.063 µg/mL (≈ 0.211 µM) in data set [11]; 0.313 to 0.625 µg/mL (≈ 1.05 to 2.09 µM) in data set [14]; 0.063 µg/mL (≈ 0.211 µM) against Mycobacteroides chelonae; 0.0039 µg/mL (≈ 0.0131 µM) in [17]. Besides, the selectivity ratio in data set [3] was > 3820; in data set [7], > 1910; in [9], > 1910; in data set [13] it was > 764; in [15] it was > 236. The inhibition result in data set [8], in data set [10] and in [16] was “Dose-dependent effect” each time. In addition, the CC50 at 72 h in data set [12] was > 14.9 µg/mL. Besides, in data set [18], the MBC90 worked out at 0.015 µg/mL (≈ 0.0503 µM).
For `C[C@@H]1[C@H]2C[C@@H](C[C@H]1NC(=O)c1cc3ccccc3[nH]1)C2(C)C`, the MIC in data set [1] was 0.05 µg/mL (≈ 0.169 µM); in data set [2] it was 0.5 µg/mL (≈ 1.69 µM); in the data set with Staphylococcus aureus, 40 µg/mL (≈ 135 µM); in the data set with Pseudomonas aeruginosa, > 160 µg/mL; with Mycobacterium avium it was 8 µg/mL (≈ 27 µM); in data set [4] it was 0.06 µg/mL (≈ 0.202 µM). The MIC is 0.06 µg/mL (≈ 0.202 µM) in [5]; 8 µg/mL (≈ 27 µM) in data set [6]; 0.5 to 1 µg/mL (≈ 1.69 to 3.37 µM) in the data set with Mycobacterium xenopi; 0.12 µg/mL (≈ 0.405 µM) in data set [11]; 0.78 µg/mL (≈ 2.63 µM) in data set [14]; < 0.06 µg/mL in the data set on Mycobacteroides chelonae. Further, the MIC in [17] stood at 0.12 µg/mL (≈ 0.405 µM). In addition, the selectivity ratio in data set [3] is 92; in [7], 22.6; in data set [9] it was 188; in data set [13] it was 226; in data set [15] it was > 188. The inhibition entry in data set [8], in [10] and in data set [16] was “Dose-dependent effect” throughout. Besides, the CC50 at 72 h in [12] worked out at 11.3 µg/mL (≈ 38.1 µM). For the same molecule, the MBC90 in data set [18] was determined as 0.06 µg/mL (≈ 0.202 µM).
As for `Cc1cc(C)c2cc(C(=O)N[C@@H]3C[C@@H]4C[C@H]([C@H]3C)C4(C)C)[nH]c2c1`, the MIC was 0.0195 µg/mL (≈ 0.0601 µM) in [1]; 0.125 µg/mL (≈ 0.385 µM) in data set [2]; > 160 µg/mL in the data set on Staphylococcus aureus; > 160 µg/mL against Pseudomonas aeruginosa; 2 µg/mL (≈ 6.16 µM) in the data set with Mycobacterium avium; 0.125 µg/mL (≈ 0.385 µM) in [4]. Besides, the MIC in data set [5] was 0.125 µg/mL (≈ 0.385 µM); in [6] it was 2 µg/mL (≈ 6.16 µM); in the data set with Mycobacterium xenopi, 0.25 to 1 µg/mL (≈ 0.77 to 3.08 µM); in data set [11] it was 0.125 µg/mL (≈ 0.385 µM); in [14], 1.25 to 2.5 µg/mL (≈ 3.85 to 7.7 µM); against Mycobacteroides chelonae, 0.125 µg/mL (≈ 0.385 µM). For the same molecule, the MIC in [17] came out at 0.125 µg/mL (≈ 0.385 µM). Also, the selectivity ratio in [3] was > 130; in data set [7] it was > 130; in data set [9], > 130; in data set [13], > 830; in [15], > 130. The inhibition entry in data set [8], in data set [10] and in data set [16] was “Dose-dependent effect” in each case. Moreover, the CC50 at 72 h in data set [12] was > 16.2 µg/mL.
For the molecule `O=C(NC12CC3CC(CC(C3)C1)C2)c1cc2ccccc2[nH]1`, the MIC was 0.2 µg/mL (≈ 0.679 µM) in data set [1]; 0.25 µg/mL (≈ 0.849 µM) in [2]; > 160 µg/mL in the data set with Staphylococcus aureus; > 160 µg/mL against Pseudomonas aeruginosa; 8 µg/mL (≈ 27.2 µM) with Mycobacterium avium; 0.25 µg/mL (≈ 0.849 µM) in [4]. Also, the MIC in data set [5] was 0.5 µg/mL (≈ 1.7 µM); in data set [6], 8 µg/mL (≈ 27.2 µM); against Mycobacterium xenopi, 0.5 to 1 µg/mL (≈ 1.7 to 3.4 µM); in data set [11], 0.25 µg/mL (≈ 0.849 µM); in data set [14] it was 1.56 µg/mL (≈ 5.3 µM); in the data set with Mycobacteroides chelonae, 0.25 µg/mL (≈ 0.849 µM). This molecule gave an MIC in [17] of 0.25 µg/mL (≈ 0.849 µM). Besides, the selectivity ratio in data set [3] is > 58; in [7], > 58; in data set [9], > 58; in [13] it was > 73; in data set [15] it was > 58. Moreover, the inhibition result in data set [8], in [10] and in [16] was “Dose-dependent effect” each time. Further, the CC50 at 72 h in data set [12] is > 14.7 µg/mL.
